The source made the active and inactive calls. No cut-off for these calls is given here.
Tested on: HL-60
Assay: Cytotoxicity against human HL-60 cells after 72 hrs by MTT assay
Format: functional, cell-based
Procedure, shortened: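 HL-60 cells grown in RPMI 1640 with 10% FBS, L-glutamine, penicillin and streptomycin, seeded at 3 × 10^4 cells/mL, and preincubated 24 h at 37 °C in 5% CO2. Sample in EtOH-H2O (1:1) added to a final 0.01-10 µg/mL, with vehicle-only controls, for 72 h. MTT added for 4 h, then formazan dissolved in DMSO and read at 550 nm. IC50 taken from the dose-response curve.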

With `CC(C)CC[C@H](O)[C@@H](C)[C@H]1[C@@H](O[C@@H]2O[C@H](CO)[C@@H](O)[C@H](O)[C@H]2O)C[C@H]2[C@@H]3CC=C4C[C@@H](O)C[C@@H](O[C@@H]5O[C@H](CO)[C@@H](O)[C@H](O)[C@H]5O)[C@]4(C)[C@H]3CC[C@]12C` the Activity was “inactive”.
For `C[C@@H]1CC[C@@]2(OC1)O[C@H]1C[C@H]3[C@@H]4C[C@H](O)[C@H]5C[C@@H](O[C@@H]6O[C@H](CO)[C@H](O[C@@H]7O[C@H](CO)[C@@H](O)[C@H](O[C@@H]8OC[C@@H](O)[C@H](O)[C@H]8O)[C@H]7O[C@@H]7O[C@H](CO)[C@@H](O)[C@H](O)[C@H]7O)[C@H](O)[C@H]6O)[C@H](O)C[C@]5(C)[C@H]4CC[C@]3(C)[C@H]1[C@@H]2C`, the IC50 (HL-60, 72 h) was > 10 µg/mL.
In the case of `CC(C)CC[C@H](O)[C@@H](C)[C@H]1[C@@H](O[C@@H]2O[C@H](CO)[C@@H](O)[C@H](O)[C@H]2O)C[C@H]2[C@@H]3CC=C4C[C@@H](O)C[C@@H](O[C@@H]5O[C@@H](C)[C@H](O)[C@@H](O)[C@H]5O)[C@]4(C)[C@H]3CC[C@]12C`, the Activity is reported as “inactive”.
